Assay results taken from ChEMBL document CHEMBL1139173, “Novel selective human mitochondrial kinase inhibitors: design, synthesis and enzymatic activity” (Bioorg Med Chem, 2007).
Calls of active or inactive are those of the source. No cut-off for these calls is given here.

Legend:
[1] = molecular target: T1, Thymidine kinase, cytosolic (Homo sapiens, UniProt P04183); assay: Inhibition of human TK1 assessed as [methyl-3H]dThd phosphorylation
T1 sequence (P04183 whole entry): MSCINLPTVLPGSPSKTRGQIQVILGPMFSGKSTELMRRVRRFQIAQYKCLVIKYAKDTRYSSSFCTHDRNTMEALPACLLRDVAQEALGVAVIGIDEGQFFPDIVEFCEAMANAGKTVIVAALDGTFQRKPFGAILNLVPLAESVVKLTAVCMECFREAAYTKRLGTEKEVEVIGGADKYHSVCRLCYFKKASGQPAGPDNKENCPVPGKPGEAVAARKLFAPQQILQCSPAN
In short: (§1)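 Purified recombinant GST-fusion kinases (from pGEX-5X-1 cDNAs) assayed in 50 mM Tris–HCl pH 8.0, 2.5 mM MgCl₂, 10 mM DTT, 0.5 mM CHAPS, 3 mg/mL BSA, 2.5 mM ATP, 0.25 µCi [methyl-³H]dThd (2 µM), ± varying inhibitor levels, 37 °C for 30 min. Reactions spotted on DE-81 filter disks, washed, and counted by scintillation. IC50 is the concentration halving dThd phosphorylation.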

[2] = molecular target: T2, Thymidine kinase 2, mitochondrial (Homo sapiens, UniProt O00142); assay: Inhibition of human TK2 assessed as [methyl-3H]dThd phosphorylation; in short: as §1
T2 sequence (O00142 whole entry): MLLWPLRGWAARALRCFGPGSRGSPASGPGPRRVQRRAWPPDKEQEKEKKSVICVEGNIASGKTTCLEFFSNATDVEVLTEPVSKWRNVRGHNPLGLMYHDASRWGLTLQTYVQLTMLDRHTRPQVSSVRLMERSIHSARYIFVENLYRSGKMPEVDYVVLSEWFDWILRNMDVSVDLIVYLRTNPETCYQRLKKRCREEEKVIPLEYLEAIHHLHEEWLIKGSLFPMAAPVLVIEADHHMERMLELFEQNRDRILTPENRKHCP

Thymidine kinase [3] = molecular target: T3, Thymidine kinase (Human alphaherpesvirus 1, UniProt Q9QNF7); assay: Inhibition of HSV1 TK assessed as [methyl-3H]dThd phosphorylation; in short: as §1
T3 sequence (Q9QNF7 whole entry): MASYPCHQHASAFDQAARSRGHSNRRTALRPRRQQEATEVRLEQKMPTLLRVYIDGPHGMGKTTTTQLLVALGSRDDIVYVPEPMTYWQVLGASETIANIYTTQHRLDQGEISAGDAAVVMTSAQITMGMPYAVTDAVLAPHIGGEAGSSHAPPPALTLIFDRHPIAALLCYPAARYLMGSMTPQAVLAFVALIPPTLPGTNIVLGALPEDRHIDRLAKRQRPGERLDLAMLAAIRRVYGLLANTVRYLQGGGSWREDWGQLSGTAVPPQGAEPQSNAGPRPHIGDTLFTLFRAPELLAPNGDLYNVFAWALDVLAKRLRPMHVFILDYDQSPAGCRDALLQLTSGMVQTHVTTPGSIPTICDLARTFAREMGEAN

Deoxynucleoside kinase = molecular target: T4, Deoxynucleoside kinase (Drosophila melanogaster, UniProt Q9XZT6); assay: Inhibition of Drosophila melanogaster dNK assessed as [methyl-3H]dThd phosphorylation
T4 sequence (Q9XZT6 whole entry): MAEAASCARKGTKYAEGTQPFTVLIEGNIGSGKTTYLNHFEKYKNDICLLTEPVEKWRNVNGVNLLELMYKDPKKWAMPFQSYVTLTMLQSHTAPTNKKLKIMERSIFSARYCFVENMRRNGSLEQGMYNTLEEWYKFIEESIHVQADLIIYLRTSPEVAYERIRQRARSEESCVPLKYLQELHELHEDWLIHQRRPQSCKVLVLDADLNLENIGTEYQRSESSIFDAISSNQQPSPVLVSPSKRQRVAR
In short: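 Purified recombinant enzyme expressed as a GST fusion. Mix: 50 mM Tris–HCl pH 8.0, 2.5 mM MgCl2, 10 mM DTT, 0.5 mM CHAPS, 3 mg/mL BSA, 2.5 mM ATP, 2 µM [methyl-3H]dThd (0.25 µCi). Incubated 37 °C, 30 min, with varied inhibitor levels. Aliquots spotted on DE-81 disks, washed, scintillation-counted.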

Thymidine kinase [4] = molecular target: T5, Thymidine kinase (Varicella-zoster virus (strain Dumas) (HHV-3) (Human herpesvirus 3), UniProt P09250); assay: Inhibition of VZV TK assessed as [methyl-3H]dThd phosphorylation; parameters: species or system Human alphaherpesvirus 3
T5 sequence (P09250 whole entry): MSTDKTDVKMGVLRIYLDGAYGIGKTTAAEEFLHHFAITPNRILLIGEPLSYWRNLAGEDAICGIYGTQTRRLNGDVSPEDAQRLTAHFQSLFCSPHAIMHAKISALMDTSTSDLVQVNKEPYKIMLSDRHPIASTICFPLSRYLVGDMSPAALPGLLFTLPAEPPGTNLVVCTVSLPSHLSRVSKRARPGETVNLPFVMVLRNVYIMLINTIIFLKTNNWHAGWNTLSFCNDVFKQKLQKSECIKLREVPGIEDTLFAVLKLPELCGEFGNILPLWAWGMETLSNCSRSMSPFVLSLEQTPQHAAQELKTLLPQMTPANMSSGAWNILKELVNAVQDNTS

[5] = Toxicity against human fibroblast cells assessed as alteration of cellular viability upto 60 uM; assay type: cell-based
In short: (§2)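 Primary fibroblasts from healthy-volunteer forearm skin biopsies were used stationary. They were kept at 37 °C in 5% CO₂ in one of two media: permissive DMEM UP (4.5 g/l glucose, 10% FCS, 50 µg/ml uridine) or restrictive GAL (glucose-free RPMI, 50 µM galactose, 10% dialyzed FCS). Cells were exposed to a range of concentrations for 1 week. Viability was counted by trypan blue exclusion.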

[6] = Toxicity against human fibroblast cells assessed as alteration of mitochondrial function up to 60 uM; assay type: cell-based; in short: as §2
[7] = molecular target: T2, Thymidine kinase 2, mitochondrial; assay: Inhibition of human fibroblast mitochondrial TK2 using dThd substrate
In short: (§3)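 Done on mitochondria isolated from human fibroblasts rather than on recombinant enzymes. TK2 activity was measured with dThd or dCyd as substrate. dGK activity was measured as a control. Read-out was IC50.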

[8] = Toxicity assessed as inhibition of mitochondrial function in normal fibroblasts upto 100 uM; assay type: cell-based; settings: human, fibroblast; in short: as §2
[9] = Toxicity assessed as inhibition of mitochondrial function in human fibroblasts above 100 uM; assay type: cell-based; settings: fibroblast; in short: as §2
Homo sapiens = organism: Homo sapiens; assay: Inhibition of human fibroblast mitochondrial cytochrome c oxidase
In short: (§4)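 Stationary normal skin fibroblasts were exposed to various concentrations for one week in permissive medium (glucose, uridine, 10% FCS). Cytochrome c oxidase (complex IV) and succinate dehydrogenase (complex II) activities were then assayed. COX/SDH ratios were calculated, with SDH as the mtDNA-independent control.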

Fibroblast [10] = assay: Decrease in cytochrome c oxidase to succinate dehydrogenase ratio in human fibroblasts; assay type: functional, cell-based; in short: as §4
Fibroblast [11] = assay: Decrease in nuclear DNA in human fibroblasts at 100 uM; assay type: functional; parameters: scale not given: the % may be the effect or the level left
[12] = molecular target: T2, Thymidine kinase 2, mitochondrial; assay: Inhibition of human fibroblast mitochondrial TK2 using dCyd substrate; in short: as §3
[13] = molecular target: T6, Deoxyguanosine kinase, mitochondrial (Homo sapiens, UniProt Q16854); assay: Inhibition of human fibroblast mitochondrial deoxyguanosine kinase; in short: as §3
T6 sequence (Q16854 whole entry): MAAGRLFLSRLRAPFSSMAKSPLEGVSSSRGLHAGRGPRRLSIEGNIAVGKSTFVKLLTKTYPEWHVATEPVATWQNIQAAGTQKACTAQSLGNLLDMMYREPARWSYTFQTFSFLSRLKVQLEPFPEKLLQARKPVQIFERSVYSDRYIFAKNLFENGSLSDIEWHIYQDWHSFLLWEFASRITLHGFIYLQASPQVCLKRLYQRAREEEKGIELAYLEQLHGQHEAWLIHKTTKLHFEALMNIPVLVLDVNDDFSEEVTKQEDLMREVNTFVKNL

[14] = molecular target: Deoxyguanosine kinase, mitochondrial (Homo sapiens) (UniProt Q16854); assay: Inhibition of human fibroblast mitochondrial deoxyguanosine kinase

Compound	IC50 [1]	IC50 [2]	IC50 (Thymidine kinase [3])	IC50 (Deoxynucleoside kinase)	IC50 (Thymidine kinase [4])	also measured
CCCCCCCC(=O)O[C@H]1[C@H](O)[C@@H](CO)O[C@H]1n1cc(C)c(=O)[nH]c1=O	> 1000 µM	120 µM	> 1000 µM	> 1000 µM	> 1000 µM	–
Cc1cn([C@@H]2O[C@H](CO)[C@@H](O)[C@@H]2O)c(=O)[nH]c1=O	–	–	24 µM	–	–	–
CCCCCCCCO[C@H]1[C@H](O)[C@@H](CO)O[C@H]1n1cc(C)c(=O)n(CCCCCCCC)c1=O	–	> 1000 µM	> 1000 µM	> 1000 µM	> 1000 µM	–
NCCCCCC(=O)O[C@H]1[C@H](O)[C@@H](CO)O[C@H]1n1cc(/C=C/Br)c(=O)[nH]c1=O	> 500 µM	> 500 µM	322 µM	> 500 µM	94 µM	–
O=C(Cc1ccccc1)O[C@H]1[C@H](O)[C@@H](CO)O[C@H]1n1cc(/C=C/Br)c(=O)[nH]c1=O	–	74 µM	247 µM	419 µM	268 µM	–
CCCCCCCC(=O)O[C@H]1[C@H](O)[C@@H](CO)O[C@H]1n1cc(/C=C/Br)c(=O)[nH]c1=O	–	–	≥ 1000 µM	–	–	–
COCC(=O)O[C@H]1[C@H](O)[C@@H](CO)O[C@H]1n1cc(/C=C/Br)c(=O)[nH]c1=O	–	–	84 µM	215 µM	–	–
CCCCCCCCCC(=O)O[C@H]1[C@H](O)[C@@H](CO)O[C@H]1n1cc(/C=C/Br)c(=O)[nH]c1=O	–	–	> 1000 µM	–	–	Activity [5]: Non-toxic; Activity [6]: Not Active; IC50 [7]: 40 µM; Activity [8]: Active; Activity [9]: Toxic; Activity (Homo sapiens): Active; Activity (Fibroblast [10]): Active; Activity (Fibroblast [11]): 50%; IC50 [12]: 97 µM; IC50 [13]: > 1 mM; IC50 [14]: > 1 mM
CCCCC(=O)O[C@H]1[C@H](O)[C@@H](CO)O[C@H]1n1cnc2c(=O)[nH]c(N)nc21	> 500 µM	> 500 µM	> 500 µM	> 500 µM	> 500 µM	–
CCCCC(=O)O[C@H]1[C@H](O)[C@@H](CO)O[C@H]1n1cc(C)c(=O)[nH]c1=O	–	–	> 1000 µM	–	–	–
CCCCCCCCCCCC(=O)O[C@H]1[C@H](O)[C@@H](CO)O[C@H]1n1cc(C)c(=O)[nH]c1=O	≥ 1000 µM	–	≥ 1000 µM	–	–	–
COc1ccc(CC(=O)O[C@H]2[C@H](O)[C@@H](CO)O[C@H]2n2cc(/C=C/Br)c(=O)[nH]c2=O)cc1	–	44 µM	68 µM	182 µM	39 µM	–
CC(C)(C)OC(=O)NCCCCCCCC(=O)O[C@H]1[C@H](O)[C@@H](CO)O[C@H]1n1cc(/C=C/Br)c(=O)[nH]c1=O	–	6.4 µM	447 µM	74 µM	349 µM	–
